Assay results taken from ChEMBL document CHEMBL3351969, “Chalcone based azacarboline analogues as novel antitubulin agents: design, synthesis, biological evaluation and molecular modelling studies” (Eur J Med Chem, 2014).
Calls of active or inactive are those of the source. The calls are words filed in the database; no cut-off is given here.

Key:
Assay type in all cases: functional
THP-1 = assay: Cytotoxicity against human THP1 cells assessed as growth inhibition at 50 uM after 48 hrs by sulforhodamine B assay; conditions: for inhibition of growth at 50 µM: THP-1, 48 h, read-out: GI
How it was run: (§1)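 Single-point SRB screen at 50 µM. Cells were seeded and grown 24 h at 37°C in a CO2 incubator, then exposed to compound in complete medium for 48 h. Cells were fixed with 50% TCA for 1 h at 4°C, water-washed, and stained with 0.4% SRB in 1% acetic acid for 30 min. After 1% TCA washes, dye was dissolved in Tris-HCl (0.01 M, pH 10.4) and OD read at 540 nm.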

A549 = assay: Cytotoxicity against human A549 cells assessed as growth inhibition at 50 uM after 48 hrs by sulforhodamine B assay; conditions: for inhibition of growth at 50 µM: A549, 48 h, read-out: GI; how it was run: as §1
HCT-116 = assay: (§2) Cytotoxicity against human HCT116 cells assessed as growth inhibition at 50 uM after 48 hrs by sulforhodamine B assay; how it was run: as §1
COLO 205 = assay: Cytotoxicity against human COLO205 cells assessed as growth inhibition at 50 uM after 48 hrs by sulforhodamine B assay; conditions: for inhibition of growth at 50 µM: COLO 205, 48 h, read-out: GI; how it was run: as §1
[1] = as §2; conditions: HCT-116, 48 h, read-out: GI; how it was run: as §1

| Compound | growth inhibition (GI) (THP-1) | growth inhibition (GI) (A549) | growth inhibition (GI) (HCT-116) | growth inhibition (GI) (COLO 205) | inhibition of growth at 50 µM (THP-1) | inhibition of growth at 50 µM (A549) | inhibition of growth at 50 µM [1] | inhibition of growth at 50 µM (COLO 205) |
| --- | --- | --- | --- | --- | --- | --- | --- | --- |
| CC(=O)n1c2cc(Br)cc(Br)c2c2cc(-c3ccc(F)cc3)nnc21 | inactive | inactive | inactive | inactive | – | – | – | – |
| COc1cc(-c2cc3c4c(Br)cccc4n(C(C)=O)c3nn2)cc(OC)c1OC | – | – | – | – | 59% | 17% | 43% | 36% |
| CC(=O)n1c2cc(Br)cc(Br)c2c2cc(-c3ccc(Br)cc3)nnc21 | inactive | inactive | inactive | inactive | – | – | – | – |
| CC(=O)n1c2cccc(Cl)c2c2cc(-c3ccc([N+](=O)[O-])cc3)nnc21 | – | inactive | inactive | inactive | 14% | – | – | – |
| COc1ccc(-c2cc3c4c(Br)cccc4n(C(C)=O)c3nn2)cc1 | – | – | – | – | 35% | 7% | 17% | 10% |
| COc1cc(-c2cc3c4c(I)cccc4n(C(C)=O)c3nn2)cc(OC)c1OC | – | – | – | – | 40% | 19% | 23% | 24% |
| CC(=O)n1c2ccccc2c2cc(-c3ccc(Cl)cc3)nnc21 | – | inactive | – | – | 39% | – | 35% | 35% |
| COc1ccc(-c2cc3c4c(I)cccc4n(C(C)=O)c3nn2)cc1OC | – | – | – | – | 33% | 11% | 13% | 14% |
| CC(=O)n1c2cccc(Br)c2c2cc(-c3ccc4ccccc4c3)nnc21 | – | – | – | – | 40% | 8% | 18% | 14% |
| CC(=O)Nc1cccc(-c2cc3c4ccccc4n(C(C)=O)c3nn2)c1 | – | inactive | – | – | 49% | – | 48% | 47% |
| COc1ccc(-c2cc3c4c(Br)cccc4n(C(C)=O)c3nn2)cc1OC | – | – | – | – | 51% | 11% | 23% | 21% |
| CC(=O)n1c2cccc(Cl)c2c2cc(-c3ccccc3)nnc21 | – | inactive | – | – | 50% | – | 29% | 22% |
| CC(=O)n1c2ccccc2c2cc(-c3ccc(Br)cc3)nnc21 | – | inactive | – | – | 25% | – | 24% | 20% |
| CC(=O)n1c2cccc(Br)c2c2cc(-c3cccc4ccccc34)nnc21 | – | – | – | – | 44% | 9% | 18% | 12% |
| CC(=O)n1c2ccccc2c2cc(-c3ccc([N+](=O)[O-])cc3)nnc21 | – | inactive | – | – | 19% | – | 19% | 17% |
| CC(=O)n1c2cccc(Cl)c2c2cc(-c3ccc(Cl)cc3)nnc21 | – | – | – | – | 19% | 5% | 17% | 12% |
| CC(=O)Nc1ccccc1-c1cc2c3ccccc3n(C(C)=O)c2nn1 | – | inactive | – | – | 51% | – | 49% | 50% |
| CC(=O)n1c2ccccc2c2cc(-c3ccc(F)cc3)nnc21 | – | inactive | – | – | 42% | – | 36% | 40% |
| CC(=O)n1c2cccc(Cl)c2c2cc(-c3ccc[nH]3)nnc21 | – | – | – | – | 53% | 16% | 37% | 34% |
